Compounds with a hit are over-represented: about 3.7% of the library has one in this group of screens.
Furin inhibitor = inhibitors of human furin. inhibition, % at 20 µM or 30 µM. P09958. purified furin, fluorogenic substrate cleavage. 220,000 tested, 0.061% active; in the data active means inhibition above about 25%
NPY Y2 blocker = blocks the human neuropeptide Y Y2 receptor; P49146; NPY-Y2 expressing cells, antagonist mode; inhibition, % at 2.7 µM; 140,000 tested, 0.99% active; in the data active means inhibition above about 17%;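 further: 0% = vehicle with agonist challenge and 100% = reference antagonist with challenge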
Cl transport mod = modulators of human KCC2 chloride dependent transport; Q9H2X9; KCC2 cells, thallium flux FluoZin-2 fluorescence; B-score of Tl+ flux slope (higher = more flux/activation; lower = inhibition) at 10 µM; 190,000 tested, 2.2% active;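 active means thallium flux slope and its plate-corrected score both differing from the plate sample mean at a set confidence after two filtering rounds, in either direction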;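 further: slope of fluorescence scaled to starting intensity during 10 to 20 s after thallium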
NPY-Y1 antag = antagonists of human neuropeptide Y receptor Y1. HEK293-CNG Y1 cells, membrane potential fluorescence; NPY at EC95, then isoproterenol. AID 1040. inhibition, % at 3.6 µM. 200,000 tested, 1% active. P25929;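 active means inhibition above the campaign mean inhibition of all tested compounds plus 3 SD, cut at about 20% in these data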;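 further: 0% = DMSO wells given NPY plus isoproterenol and 100% = isoproterenol alone without NPY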
Target sequence (P25929 whole entry, looked up): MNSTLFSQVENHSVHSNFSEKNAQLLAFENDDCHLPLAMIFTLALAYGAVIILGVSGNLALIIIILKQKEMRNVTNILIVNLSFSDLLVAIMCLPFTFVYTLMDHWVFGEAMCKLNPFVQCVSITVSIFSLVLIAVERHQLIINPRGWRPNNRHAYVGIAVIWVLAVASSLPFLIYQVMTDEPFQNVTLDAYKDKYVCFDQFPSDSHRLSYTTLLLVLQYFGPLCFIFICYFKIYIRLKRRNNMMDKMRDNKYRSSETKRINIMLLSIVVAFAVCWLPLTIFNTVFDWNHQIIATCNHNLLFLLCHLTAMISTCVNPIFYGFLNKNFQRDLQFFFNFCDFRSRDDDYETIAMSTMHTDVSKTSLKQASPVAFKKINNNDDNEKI
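System: HEK293 cells with Y1 receptor plus CNG channel / Probe or stimulus: NPY 25 nM then isoproterenol 1 µM plus Ro 20-1724 25 µM / Compound: one concentration, 3.6 µM, in 0.4% DMSO / Schedule: compound incubation 1 h at room temperature, readout 45 min post-stimulation / Measured by: membrane potential fluorescence / Read-out: % inhibition of NPY effect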
NPY2 pot ag = potentiates or activates human NPY-Y2 receptor; 220,000 tested, 0.45% active; AID 1359; P49146; activation, % at 3.6 µM; cells expressing NPY-Y2, potentiator/agonist read-out; in the data active means activation above about 27%;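 further: cells stimulated with NPY near EC25 plus isoproterenol at EC100; 0% = vehicle plus submaximal agonist and 100% = vehicle plus saturating agonist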
NPY-Y1 PAM-ag = human NPY-Y1 potentiation or agonism, primary screen | P25929 | NPY-Y1 expressing cells, potentiator/agonist activation | activation, % at 3.6 µM | 220,000 tested, 0.37% active | AID 1304; in the data active means activation above about 33%, passing the limit was not always enough;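 further: cells stimulated with NPY at EC10 then isoproterenol at EC100; 0% = low agonist plus stimulus and 100% = saturating agonist plus stimulus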
KCC2 secondary = confirmation of human KCC2 transport modulators. shares compounds with Cl transport mod. HEK293-KCC2, thallium flux, FluoZin2 fluorescence; hits give high values. 3,700 tested, 15% active. normalised thallium flux (F/F0 slope) at 10 µM. AID 1713;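 active means thallium flux slope above the same plate's solvent-only control mean plus 3 SD; inconclusive means the two replicate wells disagree; inactive means no significant difference from solvent-only control wells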
KCC2 bumet counter = bumetanide-insensitive thallium flux in KCC2 cells with ouabain, counter-screen; shares compounds with Cl transport mod; HEK293-KCC2 + bumetanide/ouabain, thallium flux FluoZin2; hits give high values; normalized thallium flux at 10 µM; 3,700 tested, 49% active; AID 1714;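 active means thallium entry rate above the same plate's blocked-transporter control wells by more than 3 SD; inconclusive means the two repeat wells disagree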;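 further: raw slope of fluorescence over initial fluorescence between 10 and 20 s after thallium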
KCC2 secondary2 = confirmation of human KCC2 transport modulators; shares compounds with Cl transport mod; HEK293-KCC2, thallium flux FluoZin2 fluorescence; actives lie on both sides; F/F0 rise rate, 10–20 s post-thallium; normalized thallium flux at 10 µM; 3,700 tested, 23% active; AID 1715;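 active means thallium flux slope more than 3 SD above or below the plate's solvent-only control mean, mostly below; inconclusive means the two repeat wells disagreed; inactive means no significant shift from solvent-only controls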;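 further: raw slope with 0.1% DMSO as baseline and bumetanide as block control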
HEK counter1 = acts in parental HEK cells, KCC2 counter-screen | AID 1716 | thallium flux rate (normalised fluorescence) at 10 µM | HEK293 parental cells, thallium flux FluoZin2, ouabain; baseline-ratio fluorescence slope, 10–20 s after thallium | 3,700 tested, 46% active | shares compounds with Cl transport mod;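 active means thallium flux rate significantly above the same plate's solvent-only control wells, beyond their mean plus 3 SD; inconclusive means the two replicate wells gave conflicting results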
KCC2 ouabain = confirmation of human KCC2 modulators with ouabain | HEK293-KCC2, thallium flux FluoZin2 fluorescence; bidirectional: low = inhibitor, high = activator | raw Tl+ flux slope (below DMSO = inhibition, above = activation) at 10 µM | shares compounds with Cl transport mod | 3,700 tested, 48% active;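 active means thallium flux slope beyond 3 SD from same-plate DMSO control mean in most replicates, usually higher, sometimes lower; inconclusive means repeat tests gave conflicting results; inactive means no significant difference from controls in most replicates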;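 further: slope of initial-normalized fluorescence between seconds 10 and 20 after thallium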
HEK counter2 = acts in parental HEK cells, second KCC2 counter-screen | shares compounds with Cl transport mod | HEK293 parental, thallium flux FluoZin-2 fluorescence slope | thallium flux slope at 10 µM | 3,700 tested, 33% active;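 active means thallium flux slope above the same plate's solvent-control mean plus 3 SD in both duplicate wells; inconclusive means duplicate wells that disagreed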;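 further: run without ouabain in cells lacking the KCC2 cotransporter; slope of fluorescence scaled to its starting value between 10 and 20 s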
* = called active by the depositor.

What do the screens show for `Cc1ccc(S(=O)(=O)NC(=S)NC2CCCCC2)cc1`?
Furin inhibitor: -14; Cl transport mod: 13*; NPY-Y1 antag: -9; NPY2 pot ag: -3; NPY-Y1 PAM-ag: -20; KCC2 secondary: 0.016*; KCC2 bumet counter: 0.032*; KCC2 secondary2: 0.037; HEK counter1: inconclusive; KCC2 ouabain: 0.034*; HEK counter2: 0.013

How did CCOc1ccc(-c2nc(CCl)cs2)cc1OC do in these assays?
Furin inhibitor: -17; Cl transport mod: -0.026; NPY-Y1 antag: -3; NPY2 pot ag: 11; NPY-Y1 PAM-ag: -2

What do the screens show for `N#C/C(=N\Nc1ccccc1Cl)C(=O)c1ccccc1`?
Furin inhibitor: -14; NPY Y2 blocker: 6; Cl transport mod: -4.4*; NPY-Y1 antag: -6; NPY2 pot ag: 4; NPY-Y1 PAM-ag: 0; KCC2 secondary: 0.0065; KCC2 bumet counter: 0.0048; KCC2 secondary2: 0.03; HEK counter1: inconclusive; KCC2 ouabain: 0.015*; HEK counter2: 0.0099

Results for C=CCn1c(SCC(=O)c2ccccc2)nnc1-c1ccc2c(c1)OCO2 ?
Furin inhibitor: -7; NPY Y2 blocker: 4; Cl transport mod: -2.3; NPY-Y1 antag: 1; NPY2 pot ag: -13; NPY-Y1 PAM-ag: -23; KCC2 secondary: 0.01; KCC2 bumet counter: 0.0068; KCC2 secondary2: 0.033; HEK counter1: 0.0075; KCC2 ouabain: 0.021; HEK counter2: inconclusive

How did Cc1onc(-c2ccccc2Cl)c1C(=O)NC(=S)Nc1ccc(C(C)(C)C)cc1 do in these assays?
Furin inhibitor: -20; Cl transport mod: 6.9*; NPY2 pot ag: -31; NPY-Y1 PAM-ag: -17; KCC2 secondary: 0.0073; KCC2 bumet counter: 0.012*; KCC2 secondary2: 0.031; HEK counter1: 0.013*; KCC2 ouabain: 0.022; HEK counter2: 0.013*

How did C=CCn1c(O)c(N=NC(=S)Nc2ccccc2C)c2cc(S(=O)(=O)N3CCOCC3)ccc21 do in these assays?
Furin inhibitor: -19; NPY Y2 blocker: -2; Cl transport mod: 14*; NPY-Y1 antag: -8; NPY2 pot ag: 7; NPY-Y1 PAM-ag: -8; KCC2 secondary: 0.013*; KCC2 bumet counter: 0.072*; KCC2 secondary2: 0.036; HEK counter1: 0.02*; KCC2 ouabain: 0.029; HEK counter2: 0.015*

Results for CCC1=C(OC(=O)N(CC)CC)N2C(=O)OC(=NCC(=O)OC)[C@]2(Cc2ccccc2)[C@H]2C1=CC[C@H]1C(=O)NC(=O)[C@H]12 ?
Furin inhibitor: -26; Cl transport mod: -1.1

How did CN(c1ccccc1)c1ccc(/C=C(\CCC(=O)O)c2nc3ccccc3s2)cc1[N+](=O)[O-] do in these assays?
Furin inhibitor: 4; NPY Y2 blocker: 11; Cl transport mod: -6.9*; NPY-Y1 antag: 0; NPY2 pot ag: -20; NPY-Y1 PAM-ag: -33; KCC2 secondary: 0.0053; KCC2 bumet counter: 0.0047; KCC2 secondary2: 0.021*; HEK counter1: 0.0069; KCC2 ouabain: 0.012*; HEK counter2: 0.0098

Results for COc1ccc(OC)c(Cc2nnc(CCC(=O)NC3C4CC5CC(C4)CC3C5)o2)c1 (stereo unspecified) ?
Furin inhibitor: -21; Cl transport mod: -1.5; NPY-Y1 antag: 4; NPY2 pot ag: -17; NPY-Y1 PAM-ag: -8

Screening data deposited in PubChem by several laboratories.
